Measured values from ChEMBL document CHEMBL5661979, “Pharmacological inhibition of BMK1 suppresses tumor growth through promyelocytic leukemia protein” (Cancer Cell, 2010).
Calls of active or inactive are those of the source. The calls are words filed in the database; no cut-off is given here.

Key:
[1] = biological target: T1, Cyclin-dependent kinase 2 (Homo sapiens, UniProt P24941); experiment: Inhibition of CDK2 K2 site in human HeLa cells lysate pre incubated for 15 mins followed by ATP acyl phosphate probe addition and measured after 10 mins by LC-MS/MS analysis; type: subcellular
Summary of the method: (§1)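 KiNativ profiling in HeLa lysate (5 mg/mL total protein). Lysate incubated 15 min with inhibitor at 50, 10, 2, 0.8 or 0 μM. ATP or ADP acylphosphate probe then added (5 μM final) and reacted 10 min. Reaction stopped with urea and analysed by targeted MS, using up to four fragment ions per kinase peptide-probe conjugate. % inhibition taken against untreated lysate. Run in duplicate.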

[2] = biological target: Serine/threonine-protein kinase Chk1 (Homo sapiens, UniProt O14757); experiment: Inhibition of CHK1 in human HeLa cells lysate pre incubated for 15 mins followed by ATP acyl phosphate probe addition and measured after 10 mins by LC-MS/MS analysis; type: subcellular
[3] = biological target: c-Jun N-terminal kinase, JNK (Homo sapiens, UniProt P45983+P53779+P45984); experiment: Inhibition of JNK1/JNK2/JNK3 in human HeLa cells lysate pre incubated for 15 mins followed by ATP acyl phosphate probe addition and measured after 10 mins by LC-MS/MS analysis; type: subcellular
[4] = biological target: Dual specificity mitogen-activated protein kinase kinase 3 (Homo sapiens, UniProt P46734); experiment: Inhibition of MAP2K3 in human HeLa cells lysate pre incubated for 15 mins followed by ATP acyl phosphate probe addition and measured after 10 mins by LC-MS/MS analysis; type: subcellular
[5] = biological target: Serine/threonine-protein kinase Nek7 (Homo sapiens, UniProt Q8TDX7); experiment: Inhibition of NEK7 in human HeLa cells lysate pre incubated for 15 mins followed by ADP acyl phosphate probe addition and measured after 10 mins by LC-MS/MS analysis; type: subcellular
[6] = biological target: 5'-AMP-activated protein kinase catalytic subunit alpha-1 (Homo sapiens, UniProt Q13131); experiment: Inhibition of AMPKalpha1 in human HeLa cells lysate at 50 uM pre incubated for 15 mins followed by ADP acyl phosphate probe addition and measured after 10 mins by LC-MS/MS analysis relative to control; type: subcellular; conditions: time 25.0 min
Summary of the method: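 HeLa cell lysates (5 mg/mL total protein) were preincubated with inhibitor at 0, 0.8, 2, 10 or 50 μM for 15 min. ATP or ADP acylphosphate probe was then added (5 μM final) for 10 min, and reactions were stopped with urea. Up to four fragment ions per kinase probe-peptide were quantified by targeted MS. % inhibition was taken relative to untreated lysate. Run in duplicate.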

[7] = biological target: T2, Serine/threonine-protein kinase/endoribonuclease IRE1 (Homo sapiens, UniProt O75460); experiment: Inhibition of IRE1 in human HeLa cells lysate at 50 uM pre incubated for 15 mins followed by ADP acyl phosphate probe addition and measured after 10 mins by LC-MS/MS analysis relative to control; type: subcellular; conditions: time 25.0 min
[8] = biological target: Ribosomal protein S6 kinase alpha-3 (Homo sapiens, UniProt P51812); experiment: Inhibition of RSK2 domain 2 in human HeLa cells lysate at 10 uM pre incubated for 15 mins followed by ADP acyl phosphate probe addition and measured after 10 mins by LC-MS/MS analysis relative to control; type: subcellular; conditions: time 25.0 min
[9] = biological target: Mitogen-activated protein kinase kinase kinase 2 (Homo sapiens) (UniProt Q9Y2U5); experiment: Inhibition of MAP3K2 in human HeLa cells lysate at 10 uM pre incubated for 15 mins followed by ADP acyl phosphate probe addition and measured after 10 mins by LC-MS/MS analysis relative to control; type: subcellular; conditions: time 25.0 min
[10] = biological target: Mitogen-activated protein kinase kinase kinase 1 (Homo sapiens, UniProt Q13233); experiment: Inhibition of MAP3K1 in human HeLa cells lysate at 2 uM pre incubated for 15 mins followed by ADP acyl phosphate probe addition and measured after 10 mins by LC-MS/MS analysis relative to control; type: subcellular; conditions: time 25.0 min
[11] = biological target: T2, Serine/threonine-protein kinase/endoribonuclease IRE1; experiment: Inhibition of IRE1 in human HeLa cells lysate at 2 uM pre incubated for 15 mins followed by ADP acyl phosphate probe addition and measured after 10 mins by LC-MS/MS analysis relative to control; type: subcellular; conditions: time 25.0 min
[12] = biological target: T1, Cyclin-dependent kinase 2; experiment: Inhibition of CDK2 K2 site in human HeLa cells lysate at 2 uM pre incubated for 15 mins followed by ADP acyl phosphate probe addition and measured after 10 mins by LC-MS/MS analysis relative to control; type: subcellular; conditions: time 25.0 min; summary of the method: as §1
[13] = Inhibition of HGK/MINK/TNIK in human HeLa cells lysate at 2 uM pre incubated for 15 mins followed by ADP acyl phosphate probe addition and measured after 10 mins by LC-MS/MS analysis relative to control; conditions: 25 min, condition cancer
[14] = biological target: T3, Interleukin-1 receptor-associated kinase 4 (Homo sapiens) (UniProt Q9NWZ3); experiment: Inhibition of IRAK4 in human HeLa cells lysate at 10 uM pre incubated for 15 mins followed by ATP acyl phosphate probe addition and measured after 10 mins by LC-MS/MS analysis relative to control; type: subcellular; conditions: time 25.0 min
T3 sequence (whole entry): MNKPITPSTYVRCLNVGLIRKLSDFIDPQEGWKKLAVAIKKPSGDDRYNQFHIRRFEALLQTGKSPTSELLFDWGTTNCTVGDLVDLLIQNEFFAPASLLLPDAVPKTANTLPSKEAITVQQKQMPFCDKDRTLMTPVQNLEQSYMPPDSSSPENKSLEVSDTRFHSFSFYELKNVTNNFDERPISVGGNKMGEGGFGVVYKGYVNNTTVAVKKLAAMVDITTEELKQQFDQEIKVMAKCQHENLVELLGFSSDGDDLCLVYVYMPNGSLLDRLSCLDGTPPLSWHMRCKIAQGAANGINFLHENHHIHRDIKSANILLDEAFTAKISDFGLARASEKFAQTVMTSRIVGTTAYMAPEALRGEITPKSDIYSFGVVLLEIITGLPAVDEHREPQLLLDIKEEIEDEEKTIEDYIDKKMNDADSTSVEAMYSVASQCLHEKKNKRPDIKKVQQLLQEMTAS

[15] = Inhibition of PKD1/2 in human HeLa cells lysate at 2 uM pre incubated for 15 mins followed by ATP acyl phosphate probe addition and measured after 10 mins by LC-MS/MS analysis relative to control; conditions: 25 min, condition cancer
[16] = biological target: Serine/threonine-protein kinase 3/4 (Homo sapiens) (UniProt Q13043+Q13188); experiment: Inhibition of MST1/2 in human HeLa cells lysate at 2 uM pre incubated for 15 mins followed by ATP acyl phosphate probe addition and measured after 10 mins by LC-MS/MS analysis relative to control; type: subcellular; conditions: time 25.0 min
[17] = biological target: Mitogen-activated protein kinase kinase kinase 4 (Homo sapiens, UniProt Q9Y6R4); experiment: Inhibition of MAP3K4 in human HeLa cells lysate at 2 uM pre incubated for 15 mins followed by ATP acyl phosphate probe addition and measured after 10 mins by LC-MS/MS analysis relative to control; type: subcellular; conditions: time 25.0 min
[18] = tested on: Lewis lung carcinoma; experiment: Antitumor activity against mouse LL2 cells transfected with Ad-BMK1 allografted in C57Bl/6 mouse assessed as reduction tumor growth at 50 mg/kg, ip administered on day 7 post implantation measured after 17 days; type: functional, organism-based; conditions: time 10.0 day
Summary of the method: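 LL/2 cells (1×10^6) were injected s.c. into C57Bl/6 mice; 6 per group. Ad-EV or Ad-BMK1(AEF) was given intratumorally on days 7, 11, 15 and 19. Drug was dosed at 50 mg/kg i.p. twice daily from day 8 to day 20; control groups received carrier solution.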

T2 sequence (O75460 19-977 limits assumed): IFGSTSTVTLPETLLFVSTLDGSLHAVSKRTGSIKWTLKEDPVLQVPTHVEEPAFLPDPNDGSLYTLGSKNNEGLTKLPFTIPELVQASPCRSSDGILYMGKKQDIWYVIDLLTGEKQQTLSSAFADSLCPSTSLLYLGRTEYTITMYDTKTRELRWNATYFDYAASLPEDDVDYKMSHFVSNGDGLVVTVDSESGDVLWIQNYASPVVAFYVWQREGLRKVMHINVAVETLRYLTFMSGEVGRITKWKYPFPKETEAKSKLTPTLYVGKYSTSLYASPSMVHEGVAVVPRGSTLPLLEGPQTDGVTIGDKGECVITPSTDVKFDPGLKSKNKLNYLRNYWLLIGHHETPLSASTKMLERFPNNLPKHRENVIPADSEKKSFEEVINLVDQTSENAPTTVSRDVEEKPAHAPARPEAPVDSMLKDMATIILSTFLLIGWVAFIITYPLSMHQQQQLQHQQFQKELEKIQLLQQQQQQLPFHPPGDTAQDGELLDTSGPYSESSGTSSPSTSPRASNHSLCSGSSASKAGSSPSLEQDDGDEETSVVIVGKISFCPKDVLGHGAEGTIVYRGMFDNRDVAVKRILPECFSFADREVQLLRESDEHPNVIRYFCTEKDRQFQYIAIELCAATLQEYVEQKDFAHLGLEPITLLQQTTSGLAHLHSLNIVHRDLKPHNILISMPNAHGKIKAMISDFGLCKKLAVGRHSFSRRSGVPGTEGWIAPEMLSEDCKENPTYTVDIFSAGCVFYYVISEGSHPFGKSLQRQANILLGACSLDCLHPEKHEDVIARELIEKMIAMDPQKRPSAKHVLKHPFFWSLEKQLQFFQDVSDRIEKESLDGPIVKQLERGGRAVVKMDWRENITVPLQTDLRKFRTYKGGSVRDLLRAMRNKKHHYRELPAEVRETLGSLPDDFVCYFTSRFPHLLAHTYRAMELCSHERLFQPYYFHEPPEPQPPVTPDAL
Serine/threonine-protein kinase 3/4 (Homo sapiens), sequence (Q13043 whole entry, looked up): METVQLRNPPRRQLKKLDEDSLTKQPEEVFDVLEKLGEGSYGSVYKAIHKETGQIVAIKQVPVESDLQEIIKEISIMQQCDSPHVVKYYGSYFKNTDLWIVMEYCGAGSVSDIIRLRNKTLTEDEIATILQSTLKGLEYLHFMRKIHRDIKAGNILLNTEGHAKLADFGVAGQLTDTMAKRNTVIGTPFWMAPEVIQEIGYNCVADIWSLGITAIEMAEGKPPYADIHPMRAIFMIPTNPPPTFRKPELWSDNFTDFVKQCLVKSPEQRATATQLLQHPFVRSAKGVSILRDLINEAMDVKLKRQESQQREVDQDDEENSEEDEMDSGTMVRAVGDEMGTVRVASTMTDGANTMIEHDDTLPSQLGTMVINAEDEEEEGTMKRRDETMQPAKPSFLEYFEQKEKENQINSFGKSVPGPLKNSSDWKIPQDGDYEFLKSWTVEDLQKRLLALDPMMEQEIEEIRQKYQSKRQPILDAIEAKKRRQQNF
Serine/threonine-protein kinase 3/4 (Homo sapiens), sequence (Q13188 whole entry, looked up): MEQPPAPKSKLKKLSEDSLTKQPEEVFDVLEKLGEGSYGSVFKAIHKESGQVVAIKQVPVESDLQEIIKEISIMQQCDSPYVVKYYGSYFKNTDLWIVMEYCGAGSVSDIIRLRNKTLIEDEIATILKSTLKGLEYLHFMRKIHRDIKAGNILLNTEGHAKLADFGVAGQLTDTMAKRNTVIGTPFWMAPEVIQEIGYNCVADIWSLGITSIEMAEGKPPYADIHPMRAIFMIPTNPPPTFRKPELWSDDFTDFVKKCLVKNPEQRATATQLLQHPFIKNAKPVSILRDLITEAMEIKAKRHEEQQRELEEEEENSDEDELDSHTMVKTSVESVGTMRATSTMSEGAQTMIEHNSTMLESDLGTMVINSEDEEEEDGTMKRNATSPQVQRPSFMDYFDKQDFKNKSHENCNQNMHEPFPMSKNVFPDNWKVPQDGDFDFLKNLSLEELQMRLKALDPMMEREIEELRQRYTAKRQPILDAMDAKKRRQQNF
Ribosomal protein S6 kinase alpha-3, sequence (P51812 whole entry, the tested form may be a part): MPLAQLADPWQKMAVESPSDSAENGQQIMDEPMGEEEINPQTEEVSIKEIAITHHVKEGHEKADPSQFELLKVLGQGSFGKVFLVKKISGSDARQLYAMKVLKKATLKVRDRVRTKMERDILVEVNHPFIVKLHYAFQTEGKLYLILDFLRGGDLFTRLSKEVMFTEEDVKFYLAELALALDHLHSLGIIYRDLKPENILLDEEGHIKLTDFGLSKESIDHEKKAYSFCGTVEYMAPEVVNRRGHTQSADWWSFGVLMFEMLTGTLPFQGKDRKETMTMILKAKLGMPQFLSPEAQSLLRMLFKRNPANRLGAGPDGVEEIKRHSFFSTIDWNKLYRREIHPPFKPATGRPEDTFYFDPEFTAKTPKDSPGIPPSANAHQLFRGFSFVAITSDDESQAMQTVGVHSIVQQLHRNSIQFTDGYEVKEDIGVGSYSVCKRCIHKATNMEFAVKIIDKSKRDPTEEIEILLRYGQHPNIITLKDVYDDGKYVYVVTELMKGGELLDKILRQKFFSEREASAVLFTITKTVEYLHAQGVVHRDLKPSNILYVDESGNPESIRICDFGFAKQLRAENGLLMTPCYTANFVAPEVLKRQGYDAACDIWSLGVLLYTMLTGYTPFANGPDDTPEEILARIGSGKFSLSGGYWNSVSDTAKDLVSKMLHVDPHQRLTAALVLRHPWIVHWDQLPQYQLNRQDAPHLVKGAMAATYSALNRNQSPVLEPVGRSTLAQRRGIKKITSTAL
Serine/threonine-protein kinase Nek7, sequence (Q8TDX7 whole entry): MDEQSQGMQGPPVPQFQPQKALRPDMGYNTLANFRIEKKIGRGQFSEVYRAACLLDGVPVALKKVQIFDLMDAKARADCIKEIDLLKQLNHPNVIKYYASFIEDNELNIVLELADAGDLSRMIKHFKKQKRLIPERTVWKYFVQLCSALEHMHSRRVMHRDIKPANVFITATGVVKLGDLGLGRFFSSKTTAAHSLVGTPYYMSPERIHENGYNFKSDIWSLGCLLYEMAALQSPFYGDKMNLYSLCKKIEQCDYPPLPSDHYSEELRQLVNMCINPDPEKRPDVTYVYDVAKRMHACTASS
Mitogen-activated protein kinase kinase kinase 1, sequence (Q13233 whole entry): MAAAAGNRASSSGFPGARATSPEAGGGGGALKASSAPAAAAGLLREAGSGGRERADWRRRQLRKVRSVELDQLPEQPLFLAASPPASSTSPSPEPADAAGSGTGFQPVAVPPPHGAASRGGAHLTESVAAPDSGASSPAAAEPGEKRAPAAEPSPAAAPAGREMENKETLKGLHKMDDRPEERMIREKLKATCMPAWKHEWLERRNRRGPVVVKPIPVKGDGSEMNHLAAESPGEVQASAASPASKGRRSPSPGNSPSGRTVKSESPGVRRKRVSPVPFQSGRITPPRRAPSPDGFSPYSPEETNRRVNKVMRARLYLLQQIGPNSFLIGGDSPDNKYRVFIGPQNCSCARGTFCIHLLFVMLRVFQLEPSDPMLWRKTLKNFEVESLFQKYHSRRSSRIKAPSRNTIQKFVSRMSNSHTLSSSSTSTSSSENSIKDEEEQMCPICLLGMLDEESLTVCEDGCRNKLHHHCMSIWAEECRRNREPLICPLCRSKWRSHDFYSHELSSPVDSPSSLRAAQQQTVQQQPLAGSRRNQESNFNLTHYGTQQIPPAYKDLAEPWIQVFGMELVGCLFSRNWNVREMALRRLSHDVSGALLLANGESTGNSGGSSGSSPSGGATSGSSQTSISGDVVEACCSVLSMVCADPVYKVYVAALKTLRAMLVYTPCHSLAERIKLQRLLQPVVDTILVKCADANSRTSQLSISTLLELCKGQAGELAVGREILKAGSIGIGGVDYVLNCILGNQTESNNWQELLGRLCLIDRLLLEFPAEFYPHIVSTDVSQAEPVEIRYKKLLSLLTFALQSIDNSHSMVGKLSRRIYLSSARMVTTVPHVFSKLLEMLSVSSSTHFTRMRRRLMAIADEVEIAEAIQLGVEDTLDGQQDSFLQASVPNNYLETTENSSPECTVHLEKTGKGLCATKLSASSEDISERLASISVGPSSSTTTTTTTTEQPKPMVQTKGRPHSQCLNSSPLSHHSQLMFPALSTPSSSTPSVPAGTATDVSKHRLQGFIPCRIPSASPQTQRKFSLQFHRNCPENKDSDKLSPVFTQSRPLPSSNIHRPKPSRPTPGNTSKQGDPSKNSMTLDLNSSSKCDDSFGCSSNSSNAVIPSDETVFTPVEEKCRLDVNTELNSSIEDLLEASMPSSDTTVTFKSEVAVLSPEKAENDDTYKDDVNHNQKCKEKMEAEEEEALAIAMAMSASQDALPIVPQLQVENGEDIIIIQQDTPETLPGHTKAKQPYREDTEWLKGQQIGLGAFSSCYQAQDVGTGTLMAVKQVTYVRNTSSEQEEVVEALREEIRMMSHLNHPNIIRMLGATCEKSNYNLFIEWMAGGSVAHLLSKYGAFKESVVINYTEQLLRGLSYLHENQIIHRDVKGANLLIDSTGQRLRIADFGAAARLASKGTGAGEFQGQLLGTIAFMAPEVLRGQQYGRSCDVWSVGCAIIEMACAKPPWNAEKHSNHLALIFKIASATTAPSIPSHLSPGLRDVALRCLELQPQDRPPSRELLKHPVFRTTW
5'-AMP-activated protein kinase catalytic subunit alpha-1, sequence (Q13131 whole entry, looked up, the tested form may be a part): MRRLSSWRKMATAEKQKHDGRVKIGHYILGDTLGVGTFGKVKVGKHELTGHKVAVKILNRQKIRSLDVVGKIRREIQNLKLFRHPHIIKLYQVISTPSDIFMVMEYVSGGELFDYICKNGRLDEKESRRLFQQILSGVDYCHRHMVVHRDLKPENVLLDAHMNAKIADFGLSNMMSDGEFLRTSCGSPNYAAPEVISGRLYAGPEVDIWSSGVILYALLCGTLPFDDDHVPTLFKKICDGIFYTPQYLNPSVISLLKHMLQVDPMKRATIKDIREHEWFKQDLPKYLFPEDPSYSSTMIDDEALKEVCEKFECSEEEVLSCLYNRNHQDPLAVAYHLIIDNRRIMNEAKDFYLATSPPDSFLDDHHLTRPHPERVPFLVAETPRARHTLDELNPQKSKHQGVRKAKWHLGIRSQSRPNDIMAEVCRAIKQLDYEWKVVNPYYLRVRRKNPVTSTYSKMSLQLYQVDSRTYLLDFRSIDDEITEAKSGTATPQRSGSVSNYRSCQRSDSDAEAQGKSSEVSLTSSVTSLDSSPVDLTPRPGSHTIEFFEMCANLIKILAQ

## CCOc1cc(N2CCC(O)CC2)ccc1Nc1ncc2c(n1)N(C)c1ccccc1C(=O)N2C
[1]
  IC50: > 50 µM
[2]
  IC50: > 50 µM
[3]
  IC50: > 50 µM
[4]
  IC50: > 50 µM
[5]
  IC50: > 50 µM
[6]
  inhibition: 10.2%
[7]
  inhibition: 6.2%
[8]
  inhibition: -5.7%
[9]
  inhibition: 36.2%
[10]
  inhibition: 11.5%
[11]
  inhibition: 16.5%
[12]
  inhibition: 9.8%
[13]
  inhibition at 2 µM: 8.7%
[14]
  inhibition: 10.5%
[15]
  inhibition at 2 µM: 27.1%
[16]
  inhibition: -9%
[17]
  inhibition: -8.8%
[18]
  Activity: Active
